DSG3 Ab inh – inhibitors of pemphigus antibody binding to human desmoglein-3; DSG3-coupled beads, scFv-anti-DSG3-GFP binding, flow cytometry; stronger effect = lower value; binding (percent of control), % at 10 µM; 0.48% of 310,000 active;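 active = binding more than 3 SD below its plate's average and above zero; inconclusive = below that plate limit but binding exactly zero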;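 note: hits lower antibody fragment binding to DSG3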
Target sequence (P32926 whole entry, looked up, the tested form may be a part): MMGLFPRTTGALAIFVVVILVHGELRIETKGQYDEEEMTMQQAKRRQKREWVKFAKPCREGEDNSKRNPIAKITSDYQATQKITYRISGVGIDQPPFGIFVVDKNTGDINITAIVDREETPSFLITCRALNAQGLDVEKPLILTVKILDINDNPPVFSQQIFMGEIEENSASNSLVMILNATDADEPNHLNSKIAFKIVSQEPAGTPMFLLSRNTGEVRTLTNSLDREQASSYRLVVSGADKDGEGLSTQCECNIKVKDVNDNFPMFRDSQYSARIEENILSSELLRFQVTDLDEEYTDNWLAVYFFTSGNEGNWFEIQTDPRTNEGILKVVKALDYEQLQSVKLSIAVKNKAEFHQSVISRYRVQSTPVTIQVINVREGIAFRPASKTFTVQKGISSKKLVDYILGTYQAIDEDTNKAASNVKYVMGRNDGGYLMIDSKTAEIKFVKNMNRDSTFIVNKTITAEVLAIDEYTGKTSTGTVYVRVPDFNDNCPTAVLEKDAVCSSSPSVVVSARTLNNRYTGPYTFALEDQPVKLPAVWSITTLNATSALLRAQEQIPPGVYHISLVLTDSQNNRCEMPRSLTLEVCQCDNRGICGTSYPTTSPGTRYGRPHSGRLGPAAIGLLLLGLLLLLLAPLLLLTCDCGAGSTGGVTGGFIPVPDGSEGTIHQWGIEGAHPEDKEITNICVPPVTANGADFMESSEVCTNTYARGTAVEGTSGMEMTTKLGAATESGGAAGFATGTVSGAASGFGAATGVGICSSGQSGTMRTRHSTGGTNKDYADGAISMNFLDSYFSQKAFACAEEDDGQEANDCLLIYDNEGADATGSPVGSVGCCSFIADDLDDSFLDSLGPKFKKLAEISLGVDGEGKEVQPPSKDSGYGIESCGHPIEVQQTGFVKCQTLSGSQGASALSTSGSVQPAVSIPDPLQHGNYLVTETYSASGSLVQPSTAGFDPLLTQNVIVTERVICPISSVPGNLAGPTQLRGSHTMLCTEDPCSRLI
Myeloid diff 2 – myeloid differentiation induction; 1% of 360,000 active; ER-HoxA9 myeloid progenitors, lysozyme-GFP differentiation, flow cytometry; calls only at 10 µM;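 active = normalized GFP-positive differentiation at or above the plate's own cutoff, the solvent-only control mean plus 3 SD; inconclusive = no clear call, values can overlap the other calls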;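 note: cells exposed to compound for four days before flow analysis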
T cell modulator – modulates CD8 T cell binding to vesicles | 2C CD8+ T cell-vesicle binding, flow cytometry; stronger effect = lower value | response (vesicle binding), % at 7 µM | 0.068% of 330,000 active | AID 2052;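 active = response, share of CD8 T cells binding vesicles, and their 90th percentile fluorescence all below set limits, cut at about 80% in these data, passing the limit was not always enough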;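 note: values below 100% mean blocked vesicle binding to the CD8+ T cells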
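material = purified 2C TCR transgenic mouse naive CD8+ T cells | controls = Unloaded micro-vesicles (low), QL9 vesicles with 0.7% DMSO (high) | detection = cytometric PE anti-B7-1 and Alexa647 anti-CD8 signals after 1% paraformaldehyde fixation | incubation = binding step 1.5 h, 37 °C, antibody labelling 20 min, ice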
Vif inh – HIV Vif inhibition; HEK293T cells, Vif self-association by quenched fluorescence, imaging, 24 h; 0.35% of 340,000 active; AID 602346; inhibition, % at 7.49 µM; in the data active = inhibition above about 50%, passing the limit was not always enough; inconclusive = no clear call, values can overlap the other calls; inactive = below about 31%
Myeloid diff CP1 – myeloid differentiation induction. AID 651706. calls only. 2% of 2,300 active. ER-HoxA9 myeloid progenitors, GFP/Mac1 double-positive flow. shares compounds with Myeloid diff 2;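 active = share of green or green-and-red cells above 9 and 9% in run 1 or 4 and 3% in run 2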
GFP autofluor – flagged as fluorescent in myeloid differentiation counter-screen; shares compounds with Myeloid diff 2; ER-HoxA9 myeloid progenitors, no estrogen, GFP autofluorescence flow cytometry; vehicle wells 0%, positive control 100%; fluorescence response, % (test concentration not listed); 7.4% of 2,300 active;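 active = over 5% cells positive for green fluorescent reporter, or over 2% positive for both it and APC stain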;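 note: range taken on the double positive population between DMSO and positive control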
Active calls of the source: *. Shown are actives, neighbours in structure and some others; about 1.7% of the full set was active somewhere.

Results for CCOC(=O)c1cc(C)sc1/N=C/C1C(=O)NC(=S)NC1=O ?
DSG3 Ab inh: 69*; Myeloid diff 2: inactive; T cell modulator: 211; Vif inh: -5

How did CCOC(=O)C1=C(C)c2ccccc2OC1(C(=O)OCC)c1ccccc1 (stereo not given) do in these assays?
DSG3 Ab inh: 104; Myeloid diff 2: inactive; Vif inh: -2; Myeloid diff CP1: inactive; GFP autofluor: 0

How did Cc1[nH]n(-c2ccccc2)c(=O)c1C(c1ccc([N+](=O)[O-])cc1)c1c(C)[nH]n(-c2ccccc2)c1=O do in these assays?
DSG3 Ab inh: 97; Myeloid diff 2: inactive; T cell modulator: 217; Vif inh: -1

Results for O=C1NC(=O)C(=Cc2ccc(-c3cc(Cl)ccc3[N+](=O)[O-])o2)C(=O)N1 ?
DSG3 Ab inh: 112; Myeloid diff 2: active; Vif inh: -1

What do the screens show for `Cc1cc2c(C(F)(F)F)cc(=O)oc2c2c1NCCC2`?
DSG3 Ab inh: 106; Myeloid diff 2: inactive; T cell modulator: 141

How did O=C1NC(=O)N(Cc2cccs2)C(=O)/C1=C/c1ccc(N2CCOCC2)cc1 do in these assays?
DSG3 Ab inh: 99; T cell modulator: inactive; Vif inh: -7

Results for N#Cc1c(/N=C/c2ccc(O)cc2O)sc2c1C1CCN2CC1 ?
DSG3 Ab inh: 105; Myeloid diff 2: inactive; T cell modulator: 598; Vif inh: -2

What do the screens show for `CCOC(=O)c1c(C)n(COCCO)c2ccc(O)cc12`?
DSG3 Ab inh: 91; Myeloid diff 2: inactive; T cell modulator: 415; Vif inh: 1; Myeloid diff CP1: inactive; GFP autofluor: 0

Results for O=c1[nH]c2ccccc2n1C1CCN(C(c2cccs2)c2nnnn2-c2ccc3c(c2)OCCO3)CC1 (stereo not given) ?
Myeloid diff 2: inconclusive; Vif inh: 6

Results for O=C(NC1(C(F)(F)F)Oc2ccc(Cl)cc2O1)N1CCC2(CC1)OCCO2 (stereo not given) ?
DSG3 Ab inh: 100; Myeloid diff 2: inactive; T cell modulator: 272; Vif inh: 78*

What do the screens show for `Cc1cc(OCC(=O)N2CCC(C(=O)O)CC2)c2c3c(c(=O)oc2c1)CCCC3`?
DSG3 Ab inh: 104; Myeloid diff 2: inactive; T cell modulator: 301; Vif inh: 12

How did COc1ccc(-n2nnnc2C(c2cccc(OC)c2OC)N2CCC(n3c(=O)[nH]c4ccccc43)CC2)cc1 (stereo not given) do in these assays?
Myeloid diff 2: inactive

Results for O=C1NC(=O)N(Cc2ccccc2Cl)C(=O)/C1=C/N1CCOCC1 ?
DSG3 Ab inh: 105; Myeloid diff 2: inactive; T cell modulator: 719; Vif inh: 5; Myeloid diff CP1: inactive; GFP autofluor: 1

Results for COc1ccc2[nH]c3c(c2c1)CCNC3C (stereo not given) ?
DSG3 Ab inh: 100; Myeloid diff 2: inactive; T cell modulator: 181; Vif inh: 7

Results for COC(=O)NC(=C(Cl)Cl)P(=O)(c1ccccc1)c1ccccc1 ?
DSG3 Ab inh: 98; Myeloid diff 2: active; T cell modulator: 299; Vif inh: 6; Myeloid diff CP1: inactive; GFP autofluor: 0

What do the screens show for `O=C1NCN(c2ccccc2)C12CCN(C(c1ccccc1)c1nnnn1C1CCCC1)CC2` (stereo not given)?
Myeloid diff 2: inactive; Vif inh: -5

Results for Cc1ccc2c(c1Cl)NC(C(=O)O)C1CC(Sc3ccccc3[N+](=O)[O-])C(Cl)C21 (stereo not given) ?
DSG3 Ab inh: 41*; Myeloid diff 2: inactive; T cell modulator: 480; Vif inh: 3

What do the screens show for `CCOc1ccc(-n2c(O)c(C=Nc3ccc(N4CCOCC4)cc3)c(=O)[nH]c2=O)cc1`?
DSG3 Ab inh: 102; Myeloid diff 2: inactive; T cell modulator: 149; Vif inh: 4

Results for CCC(=NC(C)c1ccccc1)c1c(O)[nH]c(=O)[nH]c1=O (stereo not given) ?
DSG3 Ab inh: 118; Myeloid diff 2: active; T cell modulator: 214; Vif inh: 10; Myeloid diff CP1: inactive; GFP autofluor: 1

Results for COc1cc(/C=C/c2nc3ccccc3c(=O)n2-c2ccccc2O)ccc1O ?
DSG3 Ab inh: 98; Myeloid diff 2: inactive; T cell modulator: 474; Vif inh: 6

How did O=C(O)CCCc1ccc(N(CCCl)CCCl)cc1 do in these assays?
DSG3 Ab inh: 102; Myeloid diff 2: inactive; T cell modulator: 586; Vif inh: -2

What do the screens show for `C=CCn1cc(C=C2C(=O)N(C)C(=O)N(C)C2=O)c2ccccc21`?
DSG3 Ab inh: 91; Myeloid diff 2: inactive; T cell modulator: 212; Vif inh: -14

Results for CN1/C(=C\C=C2C(=O)NC(=S)NC2=O)C(C)(C)c2ccccc21 ?
DSG3 Ab inh: 134; Myeloid diff 2: active; Vif inh: -2

What do the screens show for `O=c1cc(C(F)(F)F)c2cc3c4c(c2o1)CCCN4CCC3`?
DSG3 Ab inh: 131; Myeloid diff 2: active; T cell modulator: 330; Vif inh: 5

What do the screens show for `CCN(CC)CCCN=Cc1c(O)n(-c2cccc(C)c2C)c(=O)[nH]c1=O`?
DSG3 Ab inh: 111; Myeloid diff 2: active; T cell modulator: 224; Vif inh: -1; Myeloid diff CP1: inactive; GFP autofluor: 0

How did CCCCn1nnnc1C(c1cccs1)N1CCC2(CC1)C(=O)NCN2c1ccccc1 (stereo not given) do in these assays?
Myeloid diff 2: inactive; Vif inh: -1

What do the screens show for `CCNC(=O)C1OC(n2cnc3c(N)ncnc32)C(O)C1O` (stereo not given)?
DSG3 Ab inh: 110; Myeloid diff 2: inactive; T cell modulator: 60; Vif inh: 51*

How did O=c1[nH]c(CN2CC=C(c3ccccc3)CC2)nc2scc(-c3ccccc3)c12 do in these assays?
DSG3 Ab inh: 108; Myeloid diff 2: active; T cell modulator: 104; Vif inh: 2

How did CCCNC(=O)N1[C@H]2CC[C@@H]1C(C(=O)OC)=C(c1ccc(Cl)c(C(F)(F)F)c1)C2 do in these assays?
DSG3 Ab inh: 100; Myeloid diff 2: inactive; T cell modulator: 364; Vif inh: 0; Myeloid diff CP1: inactive; GFP autofluor: 1

How did CCN(CC)CCCN=Cc1c(O)n(-c2ccccc2F)c(=O)[nH]c1=O do in these assays?
DSG3 Ab inh: 103; Myeloid diff 2: inactive; T cell modulator: 640; Vif inh: 3

Results for COC(=O)C1=C(c2ccccc2OCc2ccccc2)C[C@@H]2CC[C@H]1N2C(=O)NC1CCN(Cc2ccccc2)CC1 ?
DSG3 Ab inh: 102; Myeloid diff 2: active; T cell modulator: 303; Vif inh: 0

What do the screens show for `CC(C)c1ccc(N2C(=O)NC(=O)/C(=C/C=C/c3ccco3)C2=O)cc1`?
DSG3 Ab inh: 97; Myeloid diff 2: active; T cell modulator: 194; Vif inh: -1

Results for O=C1NC(=S)SC1=Cc1ccc(N(CCCl)CCCl)cc1 ?
DSG3 Ab inh: 97; Myeloid diff 2: active

What do the screens show for `O=P(CN1CCN(c2ccccc2)CC1)(N1CCCCC1)N1CCCCC1`?
DSG3 Ab inh: 103; Myeloid diff 2: active; T cell modulator: 759; Myeloid diff CP1: inactive; GFP autofluor: 0

Source: PubChem
